In the library only some 2% were active in any assay of this set; here they are far more common.
PPC-1+TRAIL kill: kills PPC-1 cancer cells in the presence of TRAIL. PPC-1 cells + TRAIL, ATPLite viability luminescence. cell killing (% activity), % at 4 µM or 5 µM. 220,000 compounds, 0.41% hits. AID 1443;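 active = cell killing above 50% in the first pass at 4 µM, then a duplicate retest at 5 µM averaging 50% or more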
HSP90 inh: inhibitors of HSP90 luciferase refolding in rabbit reticulocyte lysate; luciferase refolding luminescence, 3 h; inhibition, % at 5.6 µM; 290,000 compounds, 0.91% hits;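 active = inhibition above the screen-wide mean plus 3 SD, computed separately per campaign, cut at about 16% in these data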;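 also: inhibitors lower the luminescence because luciferase stays unfolded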
FLuc inhib CS: inhibits firefly luciferase, flagging false hits in luciferase inhibition screens | ATPLite firefly luciferase biochemical luminescence, 10 min | P08659 | 200,000 compounds, 1.5% hits | inhibition, % at 10 µM;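 active = inhibition above about 50% when tested at 10 µM, limit read from the data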
Target sequence (P08659 whole entry, looked up): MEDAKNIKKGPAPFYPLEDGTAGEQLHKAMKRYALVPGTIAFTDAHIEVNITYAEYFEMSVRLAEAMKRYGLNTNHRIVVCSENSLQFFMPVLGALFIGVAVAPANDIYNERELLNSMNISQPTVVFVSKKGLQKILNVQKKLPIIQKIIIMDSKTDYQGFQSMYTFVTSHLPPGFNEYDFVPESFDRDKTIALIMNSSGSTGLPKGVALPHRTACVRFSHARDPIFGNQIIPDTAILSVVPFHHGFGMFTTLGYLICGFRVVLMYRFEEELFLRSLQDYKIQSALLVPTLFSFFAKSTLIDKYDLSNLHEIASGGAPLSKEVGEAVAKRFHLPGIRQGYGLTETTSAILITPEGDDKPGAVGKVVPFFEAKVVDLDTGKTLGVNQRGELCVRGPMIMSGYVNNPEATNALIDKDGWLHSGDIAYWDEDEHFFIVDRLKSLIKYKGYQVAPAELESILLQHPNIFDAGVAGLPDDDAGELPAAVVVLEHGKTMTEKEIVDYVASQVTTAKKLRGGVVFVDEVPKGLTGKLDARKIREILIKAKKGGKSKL
C8 TRAIL sens: caspase-8 TRAIL sensitization; AID 624354; NB7+C8 cells + TRAIL, ATPlite viability luminescence; 360,000 compounds, 1% hits; inhibition (viability loss, TRAIL sensitization), % at 10 µM;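 active = compounds causing at least 50% loss of cell viability in the single-dose screen, relative to plate controls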
FLuc act counter: firefly luciferase counter-screen for stimulation assays. P08659. ATPlite luciferase biochemical, luminescence, 10 min; 0 = ATP-free wells, 1 = DMSO control. activation factor at 10 µM. 200,000 tested, under 10 active. AID 1027;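 active = luciferase activation factor, scaled between plate controls, of at least 2 with compound at 10 µM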
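Material: Luciferase/luciferin reagent mix; Doses: test compounds dosed from 2 mM stocks in 100% DMSO; Schedule: 10 min incubation after luciferase reagent addition, room temperature; Measured by: luminescence from luciferase reaction; Read-out: luminescence gain marking luciferase activators.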
Numbers stand for hits; n = inactive; x = no result shown.

SMILES | PPC-1+TRAIL kill | HSP90 inh | FLuc inhib CS | C8 TRAIL sens | FLuc act counter
CN(Cc1ccc(OC(F)F)cc1)C(=O)c1cccc(S(=O)(=O)N2CCN(Cc3ccccc3)CC2)c1 | x | x | x | n | x
Cc1onc(-c2c(Cl)cccc2Cl)c1CO/N=C(\C#N)c1c(Cl)cccc1Cl | n | n | x | n | x
CCc1ccc(CNCc2ccc(F)cc2)cc1 | 66 | n | n | n | n
O=C(CSc1nnc(NC(=O)c2ccc(F)cc2)s1)NCc1ccco1 | x | n | x | 56.4 | x
C=CCn1c2ccccc2c(=O)c2cc(C#CC[C@@H](C)O)ccc21 | x | x | x | 53 | x
O=C(Nc1ccn(Cc2ccccc2)n1)c1ccc2c(c1)OCO2 | n | n | 58 | n | n
Cc1cc(-c2n[nH]c(=S)o2)c(C)n1-c1ccccc1 | n | n | 67 | x | n
CCc1ccc(-c2cc(C(=O)N/N=C/c3c[nH]c4ccccc34)[nH]n2)cc1 | n | n | n | 60 | n
Cn1ncc(Cl)c1C(=O)Nc1nc2ccc(Cl)cc2s1 | n | n | 60.3 | n | n
COc1ccc(/C=C2\Cc3ccccc3C2=O)cc1OC | n | n | x | n | x
Cc1ccc(NC(=O)CCC(=O)c2cccs2)cc1F | x | n | x | n | x
COc1ccccc1-c1cc2nc(-c3ccccc3)cc(N3CCN(C(=O)c4ccoc4)CC3)n2n1 | x | x | x | 74 | x
COc1ccc(C(=O)NNC(=S)NC(=O)/C=C/c2cccs2)cc1 | x | n | n | 54 | n
COc1cc2c3nnc(-c4ccc(F)cc4)c-3cn(Cc3ccc(C)cc3)c2cc1OC | n | n | n | 84.1 | n
Cc1cc2c(cc1C)C(c1ccccc1Br)CC(=O)N2 (stereo not drawn) | 54 | n | n | n | n
CNc1nc(-c2ccc3c(c2)CCN3C(=O)c2ccccc2F)cs1 | n | n | 64.9 | n | n
O=C(Oc1ccccc1)N1CCN(C(=O)c2ccco2)CC1 | x | n | x | n | x
Nc1ccc(-c2nc3ccc(N)cc3[nH]2)cc1 | n | n | 52 | n | n
COc1ccc2nc3cc(Cl)ccc3c(Nc3ccc(O)c(CN4CCN(C)CC4)c3)c2c1 | x | x | x | 74 | x
O=C(COc1ccc(Cl)cc1Cl)Nc1ccccn1 | n | 87 | 97 | 94 | n
Cc1ccc(Nc2nc(CSc3nnc(-c4cccnc4)n3-c3ccccc3C)cs2)cc1 | n | n | n | n | n
Cc1ccc(-n2[nH]c(C)c(C=Nc3ccc4[nH]c(=O)[nH]c4c3)c2=O)cc1C | n | n | n | 51 | n
CCc1nnc(N/N=C/c2c(F)cccc2Cl)n1N | x | n | x | n | x
COC(CNC(=O)C1CCCN(S(=O)(=O)c2c(C)noc2/C=C/c2cccs2)C1)OC (stereo not drawn) | n | 17 | n | n | n
O=c1oc(-c2ccccc2)nc2sc3c(c12)CCCC3 | n | n | n | n | n
SMILES | PPC-1+TRAIL kill | HSP90 inh | FLuc inhib CS | C8 TRAIL sens | FLuc act counter
COc1ccccc1C(=O)NNC(=S)NC(=O)c1sc2ccccc2c1Cl | n | n | n | n | n
CCCC(=O)Nc1cnc(NC(=O)c2cccc(F)c2)cc1C | n | 16.7 | n | n | n
CSCCNC(=O)C1(C)CCN1C(=O)CCc1ccccc1 (stereo not drawn) | x | x | x | n | x
COc1ccc(C(C2C(=O)CC(C)(C)CC2=O)C2C(=O)CC(C)(C)CC2=O)cc1 | n | n | x | n | x
CCOC(=O)N1CCN(C(=O)c2c(N)no[n+]2[O-])CC1 | n | n | n | n | n
O=C(Oc1ccc(Cl)c2cccnc12)c1cccc([N+](=O)[O-])c1 | n | n | n | n | n
O=C(CCl)N(c1ccc(Cl)cc1)c1c[nH]c2ccccc12 | n | n | n | 89 | n
Cc1ccc(C)c(N=Nc2nc3ccccc3n2C)c1 | n | n | 75 | n | n
O=C(CNC(=O)Cc1ccccc1)NCC(=O)N1CCCCC1 | x | n | x | n | x
CCc1cc2c(N=Nc3c(O)[nH]c4ccccc34)ncnc2s1 | n | n | n | n | n
CCOC(=O)N(C)c1c(CC)nc2c(OCc3ccccc3)cccn12 | x | x | x | n | x
COc1ccc(C)cc1NC(=O)NCc1ccccc1F | n | n | 68 | n | n
Cc1cc(C)cc(OCC(=O)Nc2cccc(S(=O)(=O)NC3=NCCC3)c2)c1 | x | x | x | n | x
COc1cccc(NC(=O)CSc2nnc3ccc(-c4ccccn4)nn23)c1 | x | x | x | n | x
COC(=O)C1=CN(c2ccc(F)cc2)C(N)=C(C#N)C1c1cccc(F)c1 (stereo not drawn) | x | x | x | n | x
Fc1cccc2sc(Nc3nc4cc5c(cc4s3)OCO5)nc12 | n | n | n | n | n
CC(=O)Nc1cccc(-c2nc3ccccc3s2)c1 | n | n | n | n | n
Cc1cccc(N/C=C/C(=O)c2cccs2)c1C | 59 | n | 92 | 79 | n
COCCn1c(C)cc(C(=O)CSc2ccc(NC(C)=O)cc2)c1C | n | n | n | n | n
COc1cc2cc3c(N)c(C(=O)NCc4ccco4)sc3nc2cc1OC | n | n | n | n | n
c1ccc2sc(Sc3ncnc4sccc34)nc2c1 | n | n | 64 | n | n
COc1ccc(Nc2ccnc3ccccc23)cc1 | n | n | n | n | n
CN(C)c1nc2c(N)ncnc2n1C1OC(CO)C(O)C1O (stereo not drawn) | x | x | x | n | x
Cc1noc(N)c1C(=O)Nc1ccc(C(C)(C)C)cc1 | n | n | 67 | 56 | n
O[C@@H](c1cc(C(F)(F)F)nc2c(C(F)(F)F)cccc12)[C@H]1CCCCN1 | x | x | x | n | x
SMILES | PPC-1+TRAIL kill | HSP90 inh | FLuc inhib CS | C8 TRAIL sens | FLuc act counter
CC1CC(C)CN(C2CCCCC2NS(=O)(=O)c2ccc(Cl)cc2)C1 (stereo not drawn) | x | n | x | n | x
Nc1cccc2nsnc12 | n | n | x | n | x
Cc1ccc(OCCCn2ccnc2)c(Br)c1 | x | n | x | n | x
CSCCC(NC(=O)c1ccccc1C)C(=O)O (stereo not drawn) | n | n | n | n | n
Cc1cccc(CS(=O)(=O)c2ncc(Cl)c(C(=O)Nc3nnc(C(C)C)s3)n2)c1 | x | n | x | 95 | x
COc1ccc(-c2cc(C(=O)N/N=C/c3cccnc3)c3ccccc3n2)cc1 | x | n | x | 54 | x
Nc1ccc2nc(-c3ccc(Cl)cc3)[nH]c2c1 | n | x | 75 | n | n
COc1ccc(N(C(C)C(=O)Nc2ccc(S(=O)(=O)N3CCOCC3)cc2)S(C)(=O)=O)cc1 (stereo not drawn) | n | n | n | n | n
CC(=O)c1cccc(NC(=O)CSc2ccc(-c3ccc4c(c3)OCO4)nn2)c1 | n | n | n | 64 | n
C/C(=N\NC(=O)c1cc(C)[nH]n1)c1cccs1 | n | n | 55.9 | n | n
COc1cc2c(cc1OC)C(c1ccc(-c3ccc(Cl)cc3Cl)o1)=NCC2 | n | n | n | n | n
CC1CN(c2ccc(NC(=O)c3ccco3)cc2C(=O)O)CC(C)O1 (stereo not drawn) | n | n | x | n | x
CSc1cccc(NC(=O)c2ccccn2)c1 | n | n | 51 | x | n
COC(=O)c1sc2nc3c(cc2c1N)CCCC3 | n | n | 60 | n | n
O=C1/C(=C\c2cccc(O)c2O)SC(=S)N1Cc1ccccc1 | x | n | x | 52 | x
Cc1ccccc1C(=O)O/N=C(\N)c1cccc([N+](=O)[O-])c1 | n | n | 90.7 | 73.6 | n
COc1ccc(CN(C(=O)CSc2nnc(-c3ccccc3C)o2)c2ccc(F)cc2)cc1 | n | n | n | 95 | n

Screens from PubChem BioAssay.
